# Reference: ChEMBL document CHEMBL1142136, “Contribution of target gene mutations and efflux to decreased susceptibility of Salmonella enterica serovar typhimurium to fluoroquinolones and other antimicrobials” (2007)
# What was measured:
# Assay type in all cases: functional, Salmonella enterica subsp. enterica serovar Typhimurium
# Salmonella typhimurium [1] = test: Antimicrobial activity against Salmonella enterica serovar Typhimurium S21-2 tolC::Kan with GyrA S83F, ParC S80I mutation
# Outline: (§1)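 MICs measured by broth microdilution on the Sensititre automated system and interpreted by CLSI broth microdilution standards. Ciprofloxacin was also tested by agar dilution, widening the range to 0.0075–128 μg/ml. Quality control strains were E. coli ATCC 25922 and 35218, E. faecalis ATCC 29212, S. aureus ATCC 29213 and P. aeruginosa ATCC 27853.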
# Salmonella typhimurium [2] = test: Antimicrobial activity against Salmonella enterica serovar Typhimurium CS9 acrAB::Kan with GyrA S83F, D87N, ParC S80I mutation; outline: as §1
# Salmonella typhimurium [3] = test: Antimicrobial activity against Salmonella enterica serovar Typhimurium S21; outline: as §1
# Salmonella typhimurium [4] = test: Antimicrobial activity against Salmonella enterica serovar Typhimurium S21-3 acrAB::Kan with GyrA S83F, ParC S80I mutation; outline: as §1
# Salmonella typhimurium [5] = test: Antimicrobial activity against Salmonella enterica serovar Typhimurium S21-1 GyrA S83F mutant; outline: as §1
# Salmonella typhimurium [6] = test: Antimicrobial activity against Salmonella enterica serovar Typhimurium CHS38 acrAB::Kan with GyrA D87G mutation; outline: as §1
# Salmonella typhimurium [7] = test: Antimicrobial activity against Salmonella enterica serovar Typhimurium S21-2 acrAB::Kan with GyrA S83F, ParC S80I mutation; outline: as §1
# Salmonella typhimurium [8] = test: Antimicrobial activity against Salmonella enterica serovar Typhimurium CS1 with GyrA S83F, D87N, ParC S80I mutation; outline: as §1
# Salmonella typhimurium [9] = test: Antimicrobial activity against Salmonella enterica serovar Typhimurium S21-2 with GyrA S83F, ParC S80I mutation; outline: as §1
# Salmonella typhimurium [10] = test: Antimicrobial activity against Salmonella enterica serovar Typhimurium S21 gyrA+; outline: as §1
# Salmonella typhimurium [11] = test: Antimicrobial activity against Salmonella enterica serovar Typhimurium S21-1 tolC::Kan with GyrA S83F mutation; outline: as §1
# Salmonella typhimurium [12] = test: Antimicrobial activity against Salmonella enterica serovar Typhimurium S21-3 tolC::Kan with GyrA S83F, ParC S80I mutation; outline: as §1
# Salmonella typhimurium [13] = test: Antimicrobial activity against Salmonella enterica serovar Typhimurium CHS18 with GyrA S38F mutation; outline: as §1
# Salmonella typhimurium [14] = test: Antimicrobial activity against Salmonella enterica serovar Typhimurium CS3 gyrA+ with GyrA S83F, D87N, ParC S80I mutation; outline: as §1
# Salmonella typhimurium [15] = test: Antimicrobial activity against Salmonella enterica serovar Typhimurium CS3 tolC::Kan with GyrA S83F, D87N, parC S80I mutation; outline: as §1
# Salmonella typhimurium [16] = test: Antimicrobial activity against Salmonella enterica serovar Typhimurium CS3 acrAB::Kan with GyrA S83F, D87N, ParC S80I mutation; outline: as §1
# Salmonella typhimurium [17] = test: Antimicrobial activity against Salmonella enterica serovar Typhimurium CHS14 gyrA+ with GyrA D87G mutation; outline: as §1
# Salmonella typhimurium [18] = test: Antimicrobial activity against Salmonella enterica serovar Typhimurium CS1 tolC::Kan with GyrA S83F, D87N, ParC S80I mutation; outline: as §1
# Salmonella typhimurium [19] = test: Antimicrobial activity against Salmonella enterica serovar Typhimurium CS3 with GyrA S83F, D87N, ParC S80I mutation; outline: as §1
# Salmonella typhimurium [20] = test: Antimicrobial activity against Salmonella enterica serovar Typhimurium S21-3 gyrA+ with ParC S80I mutation; outline: as §1
# Salmonella typhimurium [21] = test: Antimicrobial activity against Salmonella enterica serovar Typhimurium CHS38 tolC::Kan with GyrA D87G mutation; outline: as §1
# Salmonella typhimurium [22] = test: Antimicrobial activity against Salmonella enterica serovar Typhimurium CS9 tolC::Kan with GyrA S83F, D87N, ParC S80I mutation; outline: as §1
# Salmonella typhimurium [23] = test: Antimicrobial activity against Salmonella enterica serovar Typhimurium CHS18 acrAB::Kan with GyrA S38F mutation; outline: as §1
# Salmonella typhimurium [24] = test: Antimicrobial activity against Salmonella enterica serovar Typhimurium S21-4 tolC::Kan with GyrA S83F, ParC S80I mutation; outline: as §1
# Salmonella typhimurium [25] = test: Antimicrobial activity against Salmonella enterica serovar Typhimurium S21 acrAB::Kan
# Outline: (§2)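 MICs by automated broth microdilution panels, interpreted to CLSI broth microdilution standards. Ciprofloxacin additionally tested by agar dilution across 0.0075 to 128 μg/ml. Quality control strains: E. coli ATCC 25922 and 35218, Enterococcus faecalis ATCC 29212, S. aureus ATCC 29213, P. aeruginosa ATCC 27853. Test strains are kanamycin-marked deletion mutants of ground-beef isolate S21.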
# Salmonella typhimurium [26] = test: Antimicrobial activity against Salmonella enterica serovar Typhimurium CHS14 tolC::Kan with GyrA D87G mutant; outline: as §1
# Salmonella typhimurium [27] = test: Antimicrobial activity against Salmonella enterica serovar Typhimurium CHS38 with GyrA D87G mutation; outline: as §1
# Salmonella typhimurium [28] = test: Antimicrobial activity against Salmonella enterica serovar Typhimurium CHS14 with GyrA D87G mutation; outline: as §1
# Salmonella typhimurium [29] = test: Antimicrobial activity against Salmonella enterica serovar Typhimurium CHS18 gyrA+ with GyrA S38F mutation; outline: as §1
# Salmonella typhimurium [30] = test: Antimicrobial activity against Salmonella enterica serovar Typhimurium CHS18 tolC::Kan with GyrA S38F mutation; outline: as §1
# Salmonella typhimurium [31] = test: Antimicrobial activity against Salmonella enterica serovar Typhimurium S21-2 gyrA+ with ParC S80I mutation; outline: as §1
# Salmonella typhimurium [32] = test: Antimicrobial activity against Salmonella enterica serovar Typhimurium S21-4 with GyrA S83F, ParC S80I mutation; outline: as §1
# Salmonella typhimurium [33] = test: Antimicrobial activity against Salmonella enterica serovar Typhimurium CHS14 acrAB::Kan with GyrA D87G mutation; outline: as §1
# Salmonella typhimurium [34] = test: Antimicrobial activity against Salmonella enterica serovar Typhimurium CS1 gyrA+ with GyrA S83F, D87N, ParC S80I mutation; outline: as §1
# Salmonella typhimurium [35] = test: Antimicrobial activity against Salmonella enterica serovar Typhimurium S21-1 gyrA+; outline: as §1
# Salmonella typhimurium [36] = test: Antimicrobial activity against Salmonella enterica serovar Typhimurium CS9 with GyrA S83F, D87N, ParC S80I mutation; outline: as §1
# Salmonella typhimurium [37] = test: Antimicrobial activity against Salmonella enterica serovar Typhimurium S21-4 gyrA+ with ParC S80I mutation; outline: as §1
# Salmonella typhimurium [38] = test: Antimicrobial activity against Salmonella enterica serovar Typhimurium CS9 gyrA+ with GyrA S83F, D87N, ParC S80I mutation; outline: as §1
# Salmonella typhimurium [39] = test: Antimicrobial activity against Salmonella enterica serovar Typhimurium S21-3 with GyrA S83F, ParC S80I mutation; outline: as §1
# Salmonella typhimurium [40] = test: Antimicrobial activity against Salmonella enterica serovar Typhimurium CS1 acrAB::Kan with GyrA S83F, D87N, ParC S80I mutation; outline: as §1
# Salmonella typhimurium [41] = test: Antimicrobial activity against Salmonella enterica serovar Typhimurium S21 tolC::Kan; outline: as §2
# Salmonella typhimurium [42] = test: Antimicrobial activity against Salmonella enterica serovar Typhimurium S21-4 acrAB::Kan with GyrA S83F, ParC S80I mutation; outline: as §1
# Salmonella typhimurium [43] = test: Antimicrobial activity against Salmonella enterica serovar Typhimurium CHS38 gyrA+ with GyrA D87G mutation; outline: as §1
# Salmonella typhimurium [44] = test: Antimicrobial activity against Salmonella enterica serovar Typhimurium GyrA S21-1 acrAB::Kan with GyrA S83F mutation; outline: as §1
smiles,measurement,setting,value
CO[C@@]1(NC(=O)Cc2cccs2)C(=O)N2C(C(=O)O)=C(COC(N)=O)CS[C@@H]21 [CEFOXITIN],MIC,Salmonella typhimurium [1],2 µg/mL
same,MIC,Salmonella typhimurium [2],1 µg/mL
same,MIC,Salmonella typhimurium [3],4 µg/mL
same,MIC,Salmonella typhimurium [4],1 µg/mL
same,MIC,Salmonella typhimurium [5],2 µg/mL
same,MIC,Salmonella typhimurium [6],0.5 µg/mL
same,MIC,Salmonella typhimurium [7],2 µg/mL
same,MIC,Salmonella typhimurium [8],1 µg/mL
same,MIC,Salmonella typhimurium [9],> 16 µg/mL
same,MIC,Salmonella typhimurium [10],4 µg/mL
same,MIC,Salmonella typhimurium [11],1 µg/mL
same,MIC,Salmonella typhimurium [12],1 µg/mL
same,MIC,Salmonella typhimurium [13],2 µg/mL
same,MIC,Salmonella typhimurium [14],2 µg/mL
same,MIC,Salmonella typhimurium [15],1 µg/mL
same,MIC,Salmonella typhimurium [16],1 µg/mL
same,MIC,Salmonella typhimurium [17],2 µg/mL
same,MIC,Salmonella typhimurium [18],1 µg/mL
same,MIC,Salmonella typhimurium [19],1 µg/mL
same,MIC,Salmonella typhimurium [20],> 16 µg/mL
same,MIC,Salmonella typhimurium [21],0.5 µg/mL
same,MIC,Salmonella typhimurium [22],1 µg/mL
same,MIC,Salmonella typhimurium [23],1 µg/mL
same,MIC,Salmonella typhimurium [24],2 µg/mL
same,MIC,Salmonella typhimurium [25],1 µg/mL
same,MIC,Salmonella typhimurium [26],1 µg/mL
same,MIC,Salmonella typhimurium [27],4 µg/mL
same,MIC,Salmonella typhimurium [28],4 µg/mL
same,MIC,Salmonella typhimurium [29],2 µg/mL
same,MIC,Salmonella typhimurium [30],1 µg/mL
same,MIC,Salmonella typhimurium [31],> 16 µg/mL
same,MIC,Salmonella typhimurium [32],> 16 µg/mL
same,MIC,Salmonella typhimurium [33],1 µg/mL
same,MIC,Salmonella typhimurium [34],2 µg/mL
same,MIC,Salmonella typhimurium [35],2 µg/mL
same,MIC,Salmonella typhimurium [36],1 µg/mL
same,MIC,Salmonella typhimurium [37],> 16 µg/mL
same,MIC,Salmonella typhimurium [38],2 µg/mL
same,MIC,Salmonella typhimurium [39],> 16 µg/mL
same,MIC,Salmonella typhimurium [40],1 µg/mL
same,MIC,Salmonella typhimurium [41],1 µg/mL
same,MIC,Salmonella typhimurium [42],1 µg/mL
same,MIC,Salmonella typhimurium [43],4 µg/mL
same,MIC,Salmonella typhimurium [44],1 µg/mL
C[C@H]1COc2c(N3CCN(C)CC3)c(F)cc3c(=O)c(C(=O)O)cn1c23.C[C@H]1COc2c(N3CCN(C)CC3)c(F)cc3c(=O)c(C(=O)O)cn1c23.O [LEVOFLOXACIN],MIC,Salmonella typhimurium [1],0.06 µg/mL
same,MIC,Salmonella typhimurium [2],2 µg/mL
same,MIC,Salmonella typhimurium [3],0.03 µg/mL
same,MIC,Salmonella typhimurium [4],0.12 µg/mL
same,MIC,Salmonella typhimurium [5],0.5 µg/mL
same,MIC,Salmonella typhimurium [6],0.03 µg/mL
same,MIC,Salmonella typhimurium [7],0.12 µg/mL
same,MIC,Salmonella typhimurium [8],8 µg/mL
same,MIC,Salmonella typhimurium [9],1 µg/mL
same,MIC,Salmonella typhimurium [10],0.03 µg/mL
same,MIC,Salmonella typhimurium [11],0.06 µg/mL
same,MIC,Salmonella typhimurium [12],0.12 µg/mL
same,MIC,Salmonella typhimurium [13],0.25 µg/mL
same,MIC,Salmonella typhimurium [14],0.06 µg/mL
same,MIC,Salmonella typhimurium [15],1 µg/mL
same,MIC,Salmonella typhimurium [16],2 µg/mL
same,MIC,Salmonella typhimurium [17],0.06 µg/mL
same,MIC,Salmonella typhimurium [18],1 µg/mL
same,MIC,Salmonella typhimurium [19],8 µg/mL
same,MIC,Salmonella typhimurium [20],1 µg/mL
same,MIC,Salmonella typhimurium [21],< 0.015 µg/mL
same,MIC,Salmonella typhimurium [22],1 µg/mL
same,MIC,Salmonella typhimurium [23],0.03 µg/mL
same,MIC,Salmonella typhimurium [24],0.25 µg/mL
same,MIC,Salmonella typhimurium [25],< 0.015 µg/mL
same,MIC,Salmonella typhimurium [26],< 0.015 µg/mL
same,MIC,Salmonella typhimurium [27],0.12 µg/mL
same,MIC,Salmonella typhimurium [28],0.25 µg/mL
same,MIC,Salmonella typhimurium [29],0.06 µg/mL
same,MIC,Salmonella typhimurium [30],0.03 µg/mL
same,MIC,Salmonella typhimurium [31],0.25 µg/mL
same,MIC,Salmonella typhimurium [32],> 16 µg/mL
same,MIC,Salmonella typhimurium [33],0.03 µg/mL
same,MIC,Salmonella typhimurium [34],0.06 µg/mL
same,MIC,Salmonella typhimurium [35],0.03 µg/mL
same,MIC,Salmonella typhimurium [36],8 µg/mL
same,MIC,Salmonella typhimurium [37],2 µg/mL
same,MIC,Salmonella typhimurium [38],0.06 µg/mL
same,MIC,Salmonella typhimurium [39],> 16 µg/mL
same,MIC,Salmonella typhimurium [40],2 µg/mL
same,MIC,Salmonella typhimurium [41],< 0.015 µg/mL
same,MIC,Salmonella typhimurium [42],0.25 µg/mL
same,MIC,Salmonella typhimurium [43],< 0.015 µg/mL
same,MIC,Salmonella typhimurium [44],0.06 µg/mL
